Our source for the IC50 values is ChEMBL document CHEMBL3611973, “Synthesis and biological evaluation of a novel betulinic acid derivative as an inducer of apoptosis in human colon carcinoma cells (HT-29)” (Eur J Med Chem, 2015).

Experiment [1] relates to MCF7. Nature of the experiment: Cytotoxic activity against human MCF7 cells assessed as cell growth inhibition after 48 hrs by MTT assay. The class given is functional, cell-based. Conditions: MCF7, 48 h. In outline: (§1)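 Log-phase cells (1.25-2.5×10^4/100 µl; RPMI 1640, HepG2 in high-glucose DMEM, 10% FBS) given compound in DMSO (final <0.1%), 0-50 µM, 48 h, 37 °C, 5% CO2. MTT 4 h, DMSO solubilization, OD 540 nm minus background; viability relative to untreated; IC50 by graphical extrapolation, ≥3 experiments in duplicate.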

Experiment [2] relates to U-937. Briefly: Cytotoxic activity against human U937 cells assessed as cell growth inhibition after 48 hrs by MTT assay. The class given is functional, cell-based. Conditions: U-937, 48 h. In outline: as §1
(Formazan colour is commonly taken as a measure of viable cells.)

Experiment [3] deals with HT-29. Briefly: Cytotoxic activity against human HT-29 cells assessed as cell growth inhibition after 48 hrs by MTT assay. To be noted: HT-29, 48 h. The experiment is classed as functional, cell-based. The essentials: as §1
Experiment [4] concerns HepG2. Nature of the experiment: Cytotoxic activity against human HepG2 cells assessed as cell growth inhibition after 48 hrs by MTT assay. To be noted: HepG2, 48 h. The experiment is classed as functional, cell-based. The essentials:
as §1

The test system of experiment [5] is PBMC. Briefly: Cytotoxic activity against human PBMC cells assessed as cell growth inhibition after 48 hrs by MTT assay. The class given is cell-based. The essentials:
as §1

Experiment [6] relates to Jurkat. Nature of the experiment: Cytotoxic activity against human Jurkat cells assessed as cell growth inhibition after 48 hrs by MTT assay. The class given is functional, cell-based. The essentials:
as §1

`C=C(C)[C@@H]1CC[C@]2(C(=O)O)CC[C@]3(C)[C@H](CC[C@@H]4[C@@]5(C)CC[C@H](OC(=O)Cn6cc(-c7cnc(OC)nc7OC)nn6)C(C)(C)[C@@H]5CC[C@]43C)[C@@H]12`: the IC50 (in general, the concentration that inhibits the measured activity by half) in experiment [1] is 44.7 µM; in experiment [2], 41.9 µM; in experiment [3], 39.8 µM; in experiment [4], more than 50 µM; in experiment [5], more than 50 µM; in experiment [6], more than 50 µM.

Take `C=C(C)[C@@H]1CC[C@]2(C(=O)O)CC[C@]3(C)[C@H](CC[C@@H]4[C@@]5(C)CC[C@H](OC(=O)Cn6cc(CO[C@@H]7[C@H]8OC(C)(C)O[C@H]8O[C@@H]7[C@H]7COC(C)(C)O7)nn6)C(C)(C)[C@@H]5CC[C@]43C)[C@@H]12`: the IC50 in experiment [1], in experiment [2], in experiment [3], in experiment [4] and in experiment [6] was more than 50 µM in each case.

For `C=C(C)[C@@H]1CC[C@]2(C(=O)O)CC[C@]3(C)[C@H](CC[C@@H]4[C@@]5(C)CC[C@H](OC(=O)Cn6cc(-c7ccc(C(=O)OCC)cc7)nn6)C(C)(C)[C@@H]5CC[C@]43C)[C@@H]12`, the IC50 was more than 50 µM in experiment [1]; 40.1 µM in experiment [2]; more than 50 µM in experiment [3]; more than 50 µM in experiment [4]; more than 50 µM in experiment [6].

Regarding `C=C(C)[C@@H]1CC[C@]2(C(=O)O)CC[C@]3(C)[C@H](CC[C@@H]4[C@@]5(C)CC[C@H](OC(=O)Cn6cc(-c7ccccc7)nn6)C(C)(C)[C@@H]5CC[C@]43C)[C@@H]12`, the IC50 in experiment [1], in experiment [2], in experiment [3], in experiment [4], in experiment [5] and in experiment [6] was more than 50 µM each time.

Consider `C=C(C)[C@@H]1CC[C@]2(C(=O)O)CC[C@]3(C)[C@H](CC[C@@H]4[C@@]5(C)CC[C@H](OC(=O)Cn6cc(CCCC)nn6)C(C)(C)[C@@H]5CC[C@]43C)[C@@H]12`, for which the half-maximal inhibitory concentration (IC50) was more than 50 µM in experiment [1]; more than 50 µM in experiment [2]; more than 50 µM in experiment [3]; 49.8 µM in experiment [4]; more than 50 µM in experiment [6].

For the compound `C=C(C)[C@@H]1CC[C@]2(C(=O)O)CC[C@]3(C)[C@H](CC[C@@H]4[C@@]5(C)CC[C@H](OC(=O)Cn6cc(CO[C@@H]7[C@H]8OC(C)(C)O[C@H]8O[C@@H]7[C@H](O)CO)nn6)C(C)(C)[C@@H]5CC[C@]43C)[C@@H]12`, the IC50 in experiment [1], in experiment [2], in experiment [3], in experiment [4] and in experiment [6] was more than 50 µM each time.

On to `C=C(C)[C@@H]1CC[C@]2(C(=O)O)CC[C@]3(C)[C@H](CC[C@@H]4[C@@]5(C)CC[C@H](OC(=O)Cn6cc(-c7c[nH]c(=O)[nH]c7=O)nn6)C(C)(C)[C@@H]5CC[C@]43C)[C@@H]12`, for which the IC50 in experiment [1], in experiment [2], in experiment [3], in experiment [4] and in experiment [6] was more than 50 µM each time.

For `C=C(C)[C@@H]1CC[C@]2(C(=O)O)CC[C@]3(C)[C@H](CC[C@@H]4[C@@]5(C)CC[C@H](OC(=O)Cn6cc(-c7ccc8[nH]ccc8c7)nn6)C(C)(C)[C@@H]5CC[C@]43C)[C@@H]12`, the IC50 in experiment [1], in experiment [2], in experiment [3], in experiment [4] and in experiment [6] was more than 50 µM throughout.

As to `C=C(C)[C@@H]1CC[C@]2(C(=O)O)CC[C@]3(C)[C@H](CC[C@@H]4[C@@]5(C)CC[C@H](OC(=O)Cn6cc(-c7ccc([N+](=O)[O-])cc7)nn6)C(C)(C)[C@@H]5CC[C@]43C)[C@@H]12`, the IC50 in experiment [1] is 45.7 µM; in experiment [2], more than 50 µM; in experiment [3], more than 50 µM; in experiment [4], 42.7 µM; in experiment [5] it was more than 50 µM; in experiment [6] it was 44.8 µM.

Regarding `C=C(C)[C@@H]1CC[C@]2(C(=O)O)CC[C@]3(C)[C@H](CC[C@@H]4[C@@]5(C)CC[C@H](OC(=O)Cn6ccnn6)C(C)(C)[C@@H]5CC[C@]43C)[C@@H]12`, the IC50 in experiment [1], in experiment [2], in experiment [3], in experiment [4], in experiment [5] and in experiment [6] was more than 50 µM in each case.

Take `C=C(C)[C@@H]1CC[C@]2(C(=O)O)CC[C@]3(C)[C@H](CC[C@@H]4[C@@]5(C)CC[C@H](OC(=O)Cn6cc(-c7ccc(C(=O)OC)cc7)nn6)C(C)(C)[C@@H]5CC[C@]43C)[C@@H]12`: the IC50 in experiment [1], in experiment [2], in experiment [3], in experiment [4] and in experiment [6] was more than 50 µM each time.
